Experimental data taken from ChEMBL document CHEMBL4359895, “Discovery and biological evaluation of darolutamide derivatives as inhibitors and down-regulators of wild-type AR and the mutants” (Eur J Med Chem, 2019).
Changes are numbered by the printed parent chain. Values after ≈ are worked out from the molar mass of the structure shown. Active and inactive are the calls of the source. The rule behind the calls is not given here.

Legend:
VCaP [1] = experiment: Antiproliferative activity against human VCaP expressing AR assessed as reduction in cell viability incubated for 6 days by CCK-8 assay; assay type: functional, cell-based; details: 144 h
In short: (§1)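 Cell proliferation assay run on LNCaP/AR, VCaP, 22Rv1, PC-3 and L-02 cells, with PC-3 and L-02 serving as AR-independent toxicity controls. IC50 fitted in GraphPad Prism 5 as the mean of at least two experiments, each in duplicate. Deviations under 35%.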

LNCaP [2] = experiment: Antiproliferative activity against human LNCAP expressing AR assessed as reduction in cell viability incubated for 6 days by CCK-8 assay; assay type: functional, cell-based; details: 144 h; in short: as §1
[3] = target: T1, Androgen receptor (Homo sapiens) (UniProt P10275); experiment: Inhibition of AR (unknown origin) transfected in human PC3 cells assessed as receptor transactivation at 0.1 to 30 uM incubated for 24 hrs by dual luciferase reporter gene assay; assay type: cell-based
T1 sequence (whole entry): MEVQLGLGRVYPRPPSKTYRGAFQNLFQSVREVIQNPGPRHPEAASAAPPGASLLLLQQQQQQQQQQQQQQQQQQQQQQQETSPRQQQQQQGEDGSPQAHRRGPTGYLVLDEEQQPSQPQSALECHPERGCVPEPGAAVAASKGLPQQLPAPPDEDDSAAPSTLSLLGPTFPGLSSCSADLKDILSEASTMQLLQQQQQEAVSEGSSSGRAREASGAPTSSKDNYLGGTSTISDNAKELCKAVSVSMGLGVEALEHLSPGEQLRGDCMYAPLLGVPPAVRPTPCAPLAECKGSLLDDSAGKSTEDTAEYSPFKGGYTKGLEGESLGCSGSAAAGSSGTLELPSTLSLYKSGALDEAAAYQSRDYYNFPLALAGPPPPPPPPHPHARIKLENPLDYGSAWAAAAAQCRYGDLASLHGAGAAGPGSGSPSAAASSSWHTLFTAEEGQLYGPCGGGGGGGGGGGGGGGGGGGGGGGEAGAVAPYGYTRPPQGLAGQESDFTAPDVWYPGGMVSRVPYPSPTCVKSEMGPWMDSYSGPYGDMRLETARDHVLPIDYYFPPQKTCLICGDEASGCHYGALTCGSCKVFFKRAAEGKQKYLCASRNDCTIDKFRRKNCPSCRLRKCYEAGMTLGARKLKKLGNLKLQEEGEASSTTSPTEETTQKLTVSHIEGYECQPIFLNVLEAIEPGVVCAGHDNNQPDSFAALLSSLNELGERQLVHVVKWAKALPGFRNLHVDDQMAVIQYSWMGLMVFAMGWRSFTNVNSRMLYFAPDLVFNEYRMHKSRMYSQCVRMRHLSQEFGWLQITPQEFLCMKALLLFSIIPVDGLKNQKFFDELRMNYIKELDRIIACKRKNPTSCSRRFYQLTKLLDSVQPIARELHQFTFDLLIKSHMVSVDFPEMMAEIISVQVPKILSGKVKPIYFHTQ

VCaP [4] = experiment: Inhibition of AR protein expression in human VCaP cells at 10 to 30 uM incubated for 24 hrs by Western blot analysis; assay type: functional, cell-based
In short: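 LNCaP, VCaP and 22Rv1 cells grown in medium with 10% (v/v) FBS. Treated with compounds or DMSO for 24 h. AR-full and AR splice-variant protein then assessed by western blot.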

[5] = Stability of compound in nutrient medium with fetal bovine serum and antibiotic incubated for 6 days by HPLC analysis; details: 144 h
LNCaP [6] = experiment: Inhibition of AR protein expression in human LNCAP cells at 20 uM incubated for 24 hrs by Western blot analysis; assay type: functional, cell-based
In short: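 LNCaP cells treated with 20 µM compound or DMSO for 24 h. AR-full protein detected by western blot with tubulin as loading control, then quantified by ImageJ grayscale analysis.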

PC-3 = experiment: Cytotoxicity against human PC3 assessed as reduction in cell viability incubated for 6 days by CCK-8 assay; assay type: cell-based; details: PC-3, 144 h; in short: as §1
[7] = target: T1, Androgen receptor (Homo sapiens); experiment: Inhibition of EGFP-tagged AR (unknown origin) transfected in human WPMY1 cells assessed as reduction in R1881-induced nuclear translocation of AR at 20 uM incubated for 24 hrs by Hoechst 33342 staining based fluorescence microscopy; assay type: cell-based
In short: (§2)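 WPMY-1 cells transfected with EGFP-tagged wt-AR or AR-F876L. Treated with vehicle or 20 µM compound, with or without 0.5 nM R1881, for 24 h. Nuclei labelled with Hoechst 33342 and AR localisation imaged by fluorescence.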

[8] = test system: T2, Androgen receptor (Homo sapiens), P10275 [F877L]; experiment: Inhibition of EGFP-tagged AR F876L mutant (unknown origin) transfected in human WPMY1 cells assessed as reduction in R1881-induced nuclear translocation of AR F876L at 20 uM incubated for 24 hrs by Hoechst 33342 staining based fluorescence microscopy; assay type: cell-based; in short: as §2
T2 sequence (whole entry): T1 sequence (whole entry) with F877L

CWR22R = experiment: Antiproliferative activity against human 22Rv1 expressing AR assessed as reduction in cell viability incubated for 6 days by CCK-8 assay; assay type: functional, cell-based; details: 22Rv1, 144 h; in short: as §1
[9] = Solubility of compound in PBS incubated for 24 hrs by HPLC analysis; assay type: physicochemical
In short: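 Solubility determined in PBS at 25 ℃ by the saturation shake-flask method. Quantified against calibration curves.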

[10] = target: Bromodomain-containing protein 4 (Homo sapiens) (UniProt O60885); experiment: Inhibition of BRD4 (unknown origin) by alpha-screen assay

Compound: C[C@@H](Cn1ccc(-c2ccc(C#N)c(Cl)c2)n1)Nc1ncnc2nc[nH]c12
- IC50 (VCaP [1]): 640 nM
- IC50 (LNCaP [2]): 960 nM
- inhibition [3]: Active
- inhibition (VCaP [4]): Active
- Stability [5]: Stable
- inhibition (LNCaP [6]): Active
- IC50 (PC-3): 14100 nM
- inhibition [7]: Active
- inhibition [8]: Active
- IC50 (CWR22R): 4240 nM
- solubility at 24 h [9]: 24.5 µM (≈ 9.27 µg/mL)
- inhibition [10]: inactive

Compound: C[C@@H](Cn1ccc(-c2ccc(C#N)c(Cl)c2)n1)Nc1cccc2ncccc12
- IC50 (VCaP [1]): 730 nM
- IC50 (LNCaP [2]): 1080 nM
- inhibition [3]: Active
- inhibition (VCaP [4]): Active
- Stability [5]: Stable
- inhibition (LNCaP [6]): Active
- IC50 (PC-3): 7960 nM
- inhibition [7]: Active
- inhibition [8]: Active
- IC50 (CWR22R): 3920 nM
- solubility at 24 h [9]: < 2.52 µM
- inhibition [10]: inactive
